Screening data as filed in PubChem.
HKDC1 inhibitor – HKDC1 (human) hexokinase inhibition; inhibition, % at 20 µM; 340,000 compounds, 0.16% hits; recombinant HKDC1, G6PDH/diaphorase resazurin coupled fluorescence; AID 493160;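 active means inhibition above about 35% when tested at 20 µM, limit read from the data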;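 further: plate controls were DMSO wells with enzyme for no effect and DMSO wells lacking enzyme for full effect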
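System: Recombinant HKDC1 hexokinase | Amount: HKDC1 at 5 µg/mL | Reagent: Glucose with 1 mM ATP | Doses: Single 20 µM dose | Incubation: Reaction time 90 min, room temperature, protected from light | Signal: Coupled resazurin fluorescence, excitation 525 nm, emission 613 nm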
SUMO1 PPI mod – SUMO1-SIM interaction modulation | P63165 | SUMO1 binding to a labelled peptide, TR-FRET, 1 h | inhibition, % at 20 µM | 360,000 compounds, 0.33% hits | AID 602429; in the data active means inhibition above about 37%
Scp1 inh – Scp-1 (human) phosphatase inhibition; Q9GZU7; Recombinant Scp1, phosphopeptide, malachite green phosphate absorbance; inhibition, % at 20 µM; 340,000 compounds, 0.88% hits; AID 493091;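 active means inhibition above about 50% at 20 µM, limit read from the data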;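 further: plate controls were DMSO wells with enzyme for no effect and wells lacking enzyme for full effect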
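Material – SCP-1 phosphatase catalytic domain, residues 76-261 · Buffer or medium – Acidic Tris acetate buffer with magnesium and detergent · Also added – Phospho 17-mer peptide substrate · Compound – single 20 µM dose, 1% DMSO · Times – 45 min room-temperature reaction, 5 min colour, 30 min stabiliser · Technique – Phosphate-binding colour reagent, absorbance read at 630 nm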
LMPTP inh – blocks human LMPTP phosphatase; P24666; recombinant LMPTP-A, OMFP fluorogenic substrate, fluorescence intensity; inhibition, % at 20 µM; 360,000 compounds, 0.22% hits;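 active means compounds that cut the enzyme signal by at least half of the control window in the single-dose screen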;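 further: plate controls were DMSO wells with enzyme plus substrate for no effect and substrate without enzyme for full effect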
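material = LMPTP-A | quantity = 0.625 nM enzyme | reagent = OMFP substrate, 400 µM final | buffer or medium = Bis-Tris pH 6.0, DTT, detergent | detection = endpoint fluorescence intensity from OMFP dephosphorylation | dosing = single 20 µM dose | read-out basis = % inhibition relative to no-enzyme and uninhibited control wells | control set = no-enzyme and uninhibited controls | timing = 50 min at room temperature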
DNMT1 inh – inhibitors of human DNMT1. DNMT1 molecular beacon, Hinp1I cleavage, fluorescence. inhibition (reported as % activation of signal), % at 10 µM. 360,000 compounds, 0.83% hits. P26358; in the data active means inhibition above about 50%
STEP block – inhibitors of human striatal-enriched phosphatase STEP; P54829; recombinant STEP, OMFP fluorogenic substrate, fluorescence; inhibition, % at 20 µM; 360,000 compounds, 0.25% hits; AID 588621;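 active means inhibition at 20 µM, scaled per plate between control wells, above about 37%, limit read from the data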;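 further: 0% = DMSO with enzyme and substrate and 100% = substrate only without enzyme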
Target sequence (P54829 whole entry, looked up): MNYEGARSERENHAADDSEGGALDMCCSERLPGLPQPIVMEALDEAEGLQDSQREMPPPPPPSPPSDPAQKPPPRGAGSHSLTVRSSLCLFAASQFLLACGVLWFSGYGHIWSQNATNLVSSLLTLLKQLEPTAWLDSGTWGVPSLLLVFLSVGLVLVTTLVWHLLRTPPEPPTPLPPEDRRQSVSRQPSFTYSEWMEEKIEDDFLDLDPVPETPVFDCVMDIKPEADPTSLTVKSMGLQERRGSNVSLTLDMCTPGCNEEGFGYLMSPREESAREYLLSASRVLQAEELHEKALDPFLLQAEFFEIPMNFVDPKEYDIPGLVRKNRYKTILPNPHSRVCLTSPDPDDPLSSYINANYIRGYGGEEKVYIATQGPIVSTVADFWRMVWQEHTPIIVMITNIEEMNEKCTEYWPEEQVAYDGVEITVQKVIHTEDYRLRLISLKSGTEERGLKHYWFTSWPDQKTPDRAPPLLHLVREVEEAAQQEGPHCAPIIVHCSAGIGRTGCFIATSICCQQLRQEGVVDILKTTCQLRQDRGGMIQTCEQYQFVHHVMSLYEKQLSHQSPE
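Material: STEP (striatal-enriched tyrosine phosphatase) enzyme, cell-free | Medium: 50 mM Bis-Tris pH 6.0 with 2.5 mM DTT and 0.005% Tween 20 | Read-out: Percent inhibition scaled to no-enzyme and uninhibited-enzyme controls, plate-pattern corrected | Signal: Fluorescence read at 480 nm ex / 540 nm em | Times: 20 min reaction, room temperature, in the dark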
HKDC1 act conf – HKDC1 (human) activation, single-dose confirmed; shares compounds with HKDC1 inhibitor; recombinant HKDC1, G6PDH/diaphorase resazurin fluorescence; hits give low values; inhibition, % at 20 µM; 740 compounds, 14% hits;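 active means inhibition at or below a set negative limit, negative inhibition meaning the enzyme was activated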
An asterisk follows results filed as active; / = no result given. Rows were chosen to be rich in hits. Some 1.8% of all compounds tested hit in one or more screens of this group.

SMILES	HKDC1 inhibitor	SUMO1 PPI mod	Scp1 inh	LMPTP inh	DNMT1 inh	STEP block	HKDC1 act conf
O=C(COC(=O)c1nc(Cl)ccc1Cl)NC1CCCCC1	6	2	-7	-1	2	-2	/
NC(=O)C1CCN(C(=O)c2cccc3ccccc23)CC1	-5	4	-6	-1	0	1	/
CCNc1nc(NCC)n2c(SCC(=O)Nc3ccc(C)c(C)c3)nnc2n1	4	11	30	0	13	1	/
COC1=C(OC)C(=O)C(Sc2ccc3ccccc3c2)=CC1=O	71*	3	0	1	-16	4	71
COCC(=O)N[C@H]1CC[C@@H](CC(=O)OC)O[C@@H]1CO	/	2	/	-1	/	/	/
O=C(/C=C/c1cccs1)Nc1scc(-c2ccccc2)c1C(=O)O	81*	16	13	0	3	-5	58
O=S(=O)(NC1c2cccc3cccc(c23)C1N1CCN(CCO)CC1)c1ccccc1 (stereo not drawn)	-66	-7	0	-2	-1	-4	-118*
O=C(Cc1ccc(Cl)cc1)Nc1ccc(Br)cc1	2	0	-4	1	1	-2	/
O=C1C=C(c2ccc3c(c2)OCO3)C[C@@H](c2ccc3c(c2)OCO3)C1	-3	-4	6	1	6	0	/
O=C(COC(=O)Cc1ccc(S(=O)(=O)N2CCOCC2)s1)Nc1ccc([N+](=O)[O-])cc1	0	-22	29	2	6	3	/
Cn1c2ccccc2c(=O)c2c(=O)n(-c3ccccc3)c(C3CCCCC3)nc21	43*	9	2	2	12	9	18
CN(C)Cc1cc(O)c(CN(C)C)cc1O	47*	0	-8	-3	-4	8	70
O=[N+]([O-])c1ccc(-c2csc(N/N=C/c3cccnc3)n2)cc1	36*	-10	-2	6	-7	1	-25
O=C(NCCc1ccccc1)C(c1cccs1)N(C(=O)CCl)c1ccc(Cl)cc1 (stereo not drawn)	37*	2	-7	0	32	-2	23
COCC(=O)Nc1ccccc1C(=O)Nc1ccc(OC)cc1	-4	-2	-5	-1	2	0	/
C[C@H](CO)N1C[C@H](C)[C@@H](CN(C)C(=O)Nc2ccccc2)Oc2ccc(NC(=O)C3CC3)cc2C1=O	-4	6	0	-1	9	6	/
O=C(c1cccc(-n2cccc2)c1)N1CCN(S(=O)(=O)c2c(F)cccc2F)CC1	0	0	28	-8	20	4	/
Cc1cc(C)c(S(=O)(=O)/N=C2/C=C(SCC(=O)O)C(=O)c3ccccc32)cc1C	51*	84*	9	8	3	6	30
Cc1cc(N2CCN(C(C(=O)NC3CCCC3)C(C)C)CC2)c2ccccc2n1 (stereo not drawn)	/	-9	/	14	/	/	/
COc1ccc2cc(/C=N/NC(=O)c3c(Cl)cnn3C)c(Cl)nc2c1	-75	3	-3	-2	-5	0	-13
CC(=N\NC(=O)c1ccc([N+](=O)[O-])cc1)/C(=N/O)C(=O)Nc1ccccc1	-9	-29	-10	0	0	-1	/
O=S(=O)(NC1c2cccc3cccc(c23)C1N1CCNCC1)c1ccccc1 (stereo not drawn)	-56	-4	-10	2	-8	1	-95*
COC(=O)CCC/C=C1\SC[C@@H](NC(=O)c2ccccc2)C1NC(C)=O (stereo partly drawn)	-6	-3	2	-1	3	0	/
COc1cc(C2C(C#N)=C(N)OC3=C2C(=O)CCC3)cc2c1OCO2 (stereo not drawn)	-7	2	-3	-1	0	1	/
Cc1ccc(CN(C(=O)c2csnn2)C(C(=O)NC2CCCC2)c2ccco2)cc1 (stereo not drawn)	-6	9	-5	0	1	1	/
SMILES	HKDC1 inhibitor	SUMO1 PPI mod	Scp1 inh	LMPTP inh	DNMT1 inh	STEP block	HKDC1 act conf
O=C(NCCC(=O)N1CCCC(C(F)(F)F)C1)c1ccc(Br)cc1 (stereo not drawn)	36*	-2	-7	0	0	-2	-12
CCCc1cc(=O)oc2cc(C)cc(OCC(=O)NCCCN3CCCC3=O)c12	-4	4	-3	-1	2	-1	/
CCCCNC(=O)C1(C)CCN1C(=O)c1cccc2c1OCCO2 (stereo not drawn)	/	6	/	-1	6	0	/
N#CC1(NC(=O)COC(=O)c2ccccc2[N+](=O)[O-])CCCCC1	-3	-15	-13	0	3	1	/
CSc1nc(N(C)CCO)c2sc3nc(-c4ccco4)c4c(c3c2n1)CCC4	47*	25	79*	2	37	5	-18
CCCc1nc2oc3c(NCC4CCCO4)ncnc3c2c2c1COC(C)(C)C2 (stereo not drawn)	35*	2	-11	1	11	-1	29
CC1(C(=O)NS(=O)(=O)C2CC2)CCN(C(=O)c2ccc3c(c2)OCO3)C1 (stereo not drawn)	/	0	/	-2	5	3	/
C=CCn1nc([N+](=O)[O-])nc1Sc1cccc2cccnc12	-47	-11	-11	0	-21	3	-52*
Cn1nc2c(c1C(=O)N1CCCC(C(=O)c3cc(F)ccc3F)C1)CCCC2 (stereo not drawn)	1	2	-2	-2	5	-2	/
N#C/C(=C\c1ccccc1OCc1ccc(C(=O)O)cc1)C(=O)Nc1ccc(O)cc1	5	7	-13	-1	3	-4	/
